pIC50: −log10 of the molar value. The source made the active and inactive calls. The calls are words filed in the database; no cut-off is given here.
What was measured:
[1] = molecular target: T1, Kinesin-like protein KIF11 (Homo sapiens, UniProt P52732); assay: Inhibition of human C-terminally His6-tagged microtubule-activated KSP motor domain ATPase activity after 30 mins by luciferase-derived luminescence assay
T1 sequence (P52732 whole entry): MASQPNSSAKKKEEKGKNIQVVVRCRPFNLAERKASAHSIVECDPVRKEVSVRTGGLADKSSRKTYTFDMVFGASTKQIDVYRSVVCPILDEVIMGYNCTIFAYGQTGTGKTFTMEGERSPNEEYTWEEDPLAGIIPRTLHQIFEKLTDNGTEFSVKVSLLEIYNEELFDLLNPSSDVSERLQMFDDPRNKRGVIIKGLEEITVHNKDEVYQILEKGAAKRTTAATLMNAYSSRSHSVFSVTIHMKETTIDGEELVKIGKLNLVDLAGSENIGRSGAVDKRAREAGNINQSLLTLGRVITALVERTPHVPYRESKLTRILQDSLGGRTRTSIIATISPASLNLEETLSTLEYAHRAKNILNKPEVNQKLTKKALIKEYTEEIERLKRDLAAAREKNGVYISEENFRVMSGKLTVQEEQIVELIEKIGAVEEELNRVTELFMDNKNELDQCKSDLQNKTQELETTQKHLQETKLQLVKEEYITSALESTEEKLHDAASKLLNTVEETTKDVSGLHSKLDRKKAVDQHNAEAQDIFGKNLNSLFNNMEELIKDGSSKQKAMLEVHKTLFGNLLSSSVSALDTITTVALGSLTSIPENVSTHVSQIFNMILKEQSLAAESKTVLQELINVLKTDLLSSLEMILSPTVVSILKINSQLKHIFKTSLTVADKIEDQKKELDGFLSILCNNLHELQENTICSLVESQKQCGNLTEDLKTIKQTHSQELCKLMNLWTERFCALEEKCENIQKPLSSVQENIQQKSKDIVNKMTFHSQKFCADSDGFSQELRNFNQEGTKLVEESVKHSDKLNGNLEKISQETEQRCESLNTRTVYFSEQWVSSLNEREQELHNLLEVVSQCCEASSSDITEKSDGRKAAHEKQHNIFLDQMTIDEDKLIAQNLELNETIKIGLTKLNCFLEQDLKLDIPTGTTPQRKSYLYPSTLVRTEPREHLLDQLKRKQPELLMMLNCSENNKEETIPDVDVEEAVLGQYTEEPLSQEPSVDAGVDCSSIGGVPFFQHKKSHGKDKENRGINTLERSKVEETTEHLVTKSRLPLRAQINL

[2] = molecular target: Centromere-associated protein E (Homo sapiens) (UniProt Q02224); assay: Inhibition of CENP-E ATPase activity at 20 uM
[3] = molecular target: T2, Kinesin-like protein KIF22 (Homo sapiens) (UniProt Q14807); assay: Inhibition of Kid ATPase activity at 20 uM
T2 sequence (whole entry): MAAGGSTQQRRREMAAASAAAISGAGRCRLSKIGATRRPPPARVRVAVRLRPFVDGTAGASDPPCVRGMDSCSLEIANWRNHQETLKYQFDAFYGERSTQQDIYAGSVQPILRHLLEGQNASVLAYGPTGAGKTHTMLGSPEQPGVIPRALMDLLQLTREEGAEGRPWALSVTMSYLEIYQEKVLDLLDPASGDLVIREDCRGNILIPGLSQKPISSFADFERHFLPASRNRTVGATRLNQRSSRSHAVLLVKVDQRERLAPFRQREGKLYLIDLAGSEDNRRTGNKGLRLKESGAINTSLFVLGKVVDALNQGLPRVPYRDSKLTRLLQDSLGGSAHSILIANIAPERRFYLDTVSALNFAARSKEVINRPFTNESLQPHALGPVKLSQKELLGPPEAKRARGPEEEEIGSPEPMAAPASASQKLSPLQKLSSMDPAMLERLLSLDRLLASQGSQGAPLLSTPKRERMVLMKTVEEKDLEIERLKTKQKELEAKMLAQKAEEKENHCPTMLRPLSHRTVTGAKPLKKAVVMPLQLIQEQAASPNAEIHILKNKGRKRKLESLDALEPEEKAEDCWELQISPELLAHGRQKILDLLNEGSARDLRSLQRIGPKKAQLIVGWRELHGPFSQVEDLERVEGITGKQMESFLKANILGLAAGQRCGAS

[4] = molecular target: T3, Kinesin-like protein KIF23 (Homo sapiens) (UniProt Q02241); assay: Inhibition of MKLP-1 ATPase activity at 20 uM
T3 sequence (whole entry): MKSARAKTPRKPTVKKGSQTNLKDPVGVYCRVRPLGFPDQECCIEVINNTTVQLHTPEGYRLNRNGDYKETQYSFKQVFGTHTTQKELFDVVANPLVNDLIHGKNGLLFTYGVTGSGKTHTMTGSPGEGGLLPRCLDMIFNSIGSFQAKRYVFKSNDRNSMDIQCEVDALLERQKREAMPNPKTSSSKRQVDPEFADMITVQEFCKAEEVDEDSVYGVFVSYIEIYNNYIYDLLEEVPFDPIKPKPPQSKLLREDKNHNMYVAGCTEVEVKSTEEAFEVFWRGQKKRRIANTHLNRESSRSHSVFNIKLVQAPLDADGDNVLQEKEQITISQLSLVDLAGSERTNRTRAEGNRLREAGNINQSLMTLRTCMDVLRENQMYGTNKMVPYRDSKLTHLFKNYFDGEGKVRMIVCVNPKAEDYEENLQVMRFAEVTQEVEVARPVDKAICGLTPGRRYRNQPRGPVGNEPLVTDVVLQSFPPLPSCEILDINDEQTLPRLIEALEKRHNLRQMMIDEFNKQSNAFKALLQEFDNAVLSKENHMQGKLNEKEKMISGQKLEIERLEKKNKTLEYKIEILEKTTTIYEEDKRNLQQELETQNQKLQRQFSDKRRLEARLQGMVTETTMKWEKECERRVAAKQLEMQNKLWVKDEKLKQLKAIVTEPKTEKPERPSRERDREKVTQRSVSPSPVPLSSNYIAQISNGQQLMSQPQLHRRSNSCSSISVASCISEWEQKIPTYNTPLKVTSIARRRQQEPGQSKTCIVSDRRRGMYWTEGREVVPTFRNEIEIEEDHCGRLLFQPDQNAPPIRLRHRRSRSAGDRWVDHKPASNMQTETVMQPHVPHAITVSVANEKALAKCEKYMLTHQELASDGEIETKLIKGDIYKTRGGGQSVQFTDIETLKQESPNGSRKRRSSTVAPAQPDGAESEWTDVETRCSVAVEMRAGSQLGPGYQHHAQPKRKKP

[5] = organism: Sus scrofa; assay: Inhibition of pig brain topoisomerase 1-mediated supercoiled DNA relaxation after 20 mins by agarose gel electrophoresis analysis
Outline: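 Supercoiled DNA was incubated with topo I, with or without test compound. Gel lanes included supercoiled DNA alone, DNA plus enzyme without compound, and DNA plus enzyme with camptothecin as the reference inhibitor.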

[6] = tested on: HeLa; assay: Cytotoxicity against human HeLa cells after 48 hrs […]; assay type: functional, cell-based; conditions: Homo sapiens, HeLa, 48 h
[7] = tested on: Nucleic Acid; assay: Induction of supercoiled DNA relaxation after 20 mins by agarose gel electrophoresis analysis; assay type: nucleic-acid assay

Centromere-associated protein E (Homo sapiens), sequence (Q02224 whole entry): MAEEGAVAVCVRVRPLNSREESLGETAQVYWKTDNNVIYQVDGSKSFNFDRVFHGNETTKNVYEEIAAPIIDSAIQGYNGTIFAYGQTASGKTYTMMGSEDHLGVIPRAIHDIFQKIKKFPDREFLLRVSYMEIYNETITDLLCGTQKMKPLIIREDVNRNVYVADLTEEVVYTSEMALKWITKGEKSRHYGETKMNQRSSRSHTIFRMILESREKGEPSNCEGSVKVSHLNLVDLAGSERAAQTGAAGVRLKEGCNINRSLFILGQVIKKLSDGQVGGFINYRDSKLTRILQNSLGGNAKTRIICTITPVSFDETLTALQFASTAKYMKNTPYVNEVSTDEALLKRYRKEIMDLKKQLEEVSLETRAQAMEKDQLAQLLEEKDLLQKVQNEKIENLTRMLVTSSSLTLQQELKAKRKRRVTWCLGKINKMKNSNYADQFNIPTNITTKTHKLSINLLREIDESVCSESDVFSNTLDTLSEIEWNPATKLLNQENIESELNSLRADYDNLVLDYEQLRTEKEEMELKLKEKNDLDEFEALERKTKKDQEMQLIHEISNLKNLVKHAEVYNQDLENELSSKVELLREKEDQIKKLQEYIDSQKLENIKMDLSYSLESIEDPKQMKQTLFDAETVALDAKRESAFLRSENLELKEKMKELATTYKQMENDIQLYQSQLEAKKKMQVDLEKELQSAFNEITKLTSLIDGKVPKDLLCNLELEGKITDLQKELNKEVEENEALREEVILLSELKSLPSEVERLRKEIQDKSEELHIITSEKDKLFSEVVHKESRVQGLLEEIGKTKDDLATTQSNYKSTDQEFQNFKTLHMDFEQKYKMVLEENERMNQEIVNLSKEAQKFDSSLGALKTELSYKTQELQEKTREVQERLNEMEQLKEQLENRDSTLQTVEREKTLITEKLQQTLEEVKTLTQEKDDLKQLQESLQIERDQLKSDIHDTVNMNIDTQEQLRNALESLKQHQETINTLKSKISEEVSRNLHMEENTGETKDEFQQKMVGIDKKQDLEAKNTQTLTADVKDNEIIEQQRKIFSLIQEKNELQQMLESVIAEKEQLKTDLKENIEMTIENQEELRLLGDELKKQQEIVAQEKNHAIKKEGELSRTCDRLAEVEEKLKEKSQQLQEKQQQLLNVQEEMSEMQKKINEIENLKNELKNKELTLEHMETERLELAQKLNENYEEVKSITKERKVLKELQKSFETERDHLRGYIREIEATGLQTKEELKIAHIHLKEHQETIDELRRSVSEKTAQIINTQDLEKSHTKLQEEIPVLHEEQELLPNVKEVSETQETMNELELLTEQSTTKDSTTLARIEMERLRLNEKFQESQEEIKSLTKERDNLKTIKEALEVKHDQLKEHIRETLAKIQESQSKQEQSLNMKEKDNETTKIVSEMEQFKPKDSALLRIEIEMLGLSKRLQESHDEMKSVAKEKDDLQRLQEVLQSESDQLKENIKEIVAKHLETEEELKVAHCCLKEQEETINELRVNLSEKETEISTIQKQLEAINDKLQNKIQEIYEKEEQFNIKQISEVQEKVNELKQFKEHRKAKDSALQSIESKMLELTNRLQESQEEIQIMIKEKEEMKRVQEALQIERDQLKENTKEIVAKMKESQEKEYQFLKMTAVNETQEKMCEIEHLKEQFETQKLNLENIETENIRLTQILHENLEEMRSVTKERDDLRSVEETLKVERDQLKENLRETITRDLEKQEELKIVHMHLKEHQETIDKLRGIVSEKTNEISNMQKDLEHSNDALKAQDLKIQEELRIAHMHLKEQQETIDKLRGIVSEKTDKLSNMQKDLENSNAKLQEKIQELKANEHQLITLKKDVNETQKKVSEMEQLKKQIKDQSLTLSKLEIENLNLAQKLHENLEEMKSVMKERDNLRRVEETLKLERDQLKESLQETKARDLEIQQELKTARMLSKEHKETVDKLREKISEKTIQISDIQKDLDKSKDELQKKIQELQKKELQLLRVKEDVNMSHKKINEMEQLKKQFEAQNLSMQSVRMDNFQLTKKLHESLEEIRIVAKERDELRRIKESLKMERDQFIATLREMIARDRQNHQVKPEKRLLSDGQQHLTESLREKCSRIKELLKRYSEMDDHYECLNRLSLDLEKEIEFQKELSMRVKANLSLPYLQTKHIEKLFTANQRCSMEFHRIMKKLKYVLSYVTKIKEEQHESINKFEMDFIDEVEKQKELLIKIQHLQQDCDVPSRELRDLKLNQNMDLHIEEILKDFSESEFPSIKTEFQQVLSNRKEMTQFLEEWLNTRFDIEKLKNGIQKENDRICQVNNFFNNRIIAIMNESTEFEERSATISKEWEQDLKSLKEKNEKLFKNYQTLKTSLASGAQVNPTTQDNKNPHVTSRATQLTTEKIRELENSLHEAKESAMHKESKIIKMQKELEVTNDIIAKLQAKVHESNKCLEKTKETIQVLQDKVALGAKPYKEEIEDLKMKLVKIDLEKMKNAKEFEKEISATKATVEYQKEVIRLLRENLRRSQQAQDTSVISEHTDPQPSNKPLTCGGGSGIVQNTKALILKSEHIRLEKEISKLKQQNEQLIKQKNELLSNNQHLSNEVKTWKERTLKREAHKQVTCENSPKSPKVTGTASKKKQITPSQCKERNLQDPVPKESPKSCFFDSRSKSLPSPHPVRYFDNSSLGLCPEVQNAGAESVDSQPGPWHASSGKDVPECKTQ

Row | Compound | pIC50 [1] | inhibition [2] | inhibition [3] | inhibition [4] | inhibition [5] | pIC50 [6] | Activity [7]
1 | CC(C)(C)c1ccc2c(c1)[nH]c1ccccc12 | 6.52 | inactive | inactive | inactive | inactive | 4.40 | inactive
2 | FC(F)(F)c1ccc2c(c1)[nH]c1ccccc12 | 6.59 | inactive | inactive | inactive | inactive | 4.96 | inactive
3 | FC(F)(F)c1ccc2[nH]c3ccccc3c2c1 | 6.02 | inactive | inactive | inactive | inactive | 4.85 | inactive
